Rows were chosen to be rich in hits. Some 5.5% of all compounds tested hit in one or more screens of this group.
STAT3 activator – increases IL-6 driven STAT3 reporter signal | 190,000 compounds, 0.91% hits | U3A cells, IL-6 STAT3-luciferase reporter, luminescence; 100% = signal with IL-6 EC80 alone | activation (% of control), % at 5.6 µM;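 active means activation above the screen-wide mean of compound activation plus 3 SD, cut at about 130% in these data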;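 further: 0% = background luminescence of wells with medium and substrate only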
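Test system: human U3A cells carrying STAT3-luciferase construct; control set: IL-6-only wells as 100% reference; timing: compound pre-incubation 1 h before IL-6, then 6 h stimulation at 37 °C; also added: IL-6 stimulus at 33 ng/mL final; evaluation: % activation versus median of IL-6-stimulated wells; detection: reporter luminescence signal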
HSV replic up – increases HSV replication in cells. AID 1956. HSV replication augmentation in cells, fold increase. maximum fold increase. 220,000 compounds, 0.005% hits; in the data active means maximum fold increase above about 1.5; tested in PC3 cells
STAT3 blocker – reduces IL-6 driven STAT3 reporter signal; inhibition, % at 5.5 µM; U3A cells, IL-6 STAT3-luciferase reporter, luminescence; host cell line lacks STAT1; 190,000 compounds, 0.89% hits;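 active means inhibition above the mean inhibition across all screened compounds plus 3 SD, cut at about 44% in these data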;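 further: 0% = DMSO only wells and 100% = 100 µM nifuroxazide control wells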
STAT1 activator – activators of IFN-gamma induced STAT1 signaling; NIH 3T3 STAT1-luciferase reporter, luminescence; 100% = IFN-gamma alone, no compound; activation (% of control), % at 5.5 µM; 200,000 compounds, 2.6% hits;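 active means activation above the screen-wide mean activation plus 3 SD, cut at about 130% in these data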;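 further: raw ratio to IFN-gamma control signal so 100% means no change and 0% no light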
Cl transport mod – KCC2 (human) Cl- transport modulation; KCC2 cells, thallium flux FluoZin-2 fluorescence; B-score of Tl+ flux slope (higher = more flux/activation; lower = inhibition) at 10 µM; 190,000 compounds, 2.2% hits;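 active means thallium flux slope and its plate-corrected score both differing from the plate sample mean at a set confidence after two filtering rounds, in either direction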;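 further: slope of fluorescence scaled to starting intensity during 10 to 20 s after thallium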
Target sequence (Q9H2X9 whole entry, looked up): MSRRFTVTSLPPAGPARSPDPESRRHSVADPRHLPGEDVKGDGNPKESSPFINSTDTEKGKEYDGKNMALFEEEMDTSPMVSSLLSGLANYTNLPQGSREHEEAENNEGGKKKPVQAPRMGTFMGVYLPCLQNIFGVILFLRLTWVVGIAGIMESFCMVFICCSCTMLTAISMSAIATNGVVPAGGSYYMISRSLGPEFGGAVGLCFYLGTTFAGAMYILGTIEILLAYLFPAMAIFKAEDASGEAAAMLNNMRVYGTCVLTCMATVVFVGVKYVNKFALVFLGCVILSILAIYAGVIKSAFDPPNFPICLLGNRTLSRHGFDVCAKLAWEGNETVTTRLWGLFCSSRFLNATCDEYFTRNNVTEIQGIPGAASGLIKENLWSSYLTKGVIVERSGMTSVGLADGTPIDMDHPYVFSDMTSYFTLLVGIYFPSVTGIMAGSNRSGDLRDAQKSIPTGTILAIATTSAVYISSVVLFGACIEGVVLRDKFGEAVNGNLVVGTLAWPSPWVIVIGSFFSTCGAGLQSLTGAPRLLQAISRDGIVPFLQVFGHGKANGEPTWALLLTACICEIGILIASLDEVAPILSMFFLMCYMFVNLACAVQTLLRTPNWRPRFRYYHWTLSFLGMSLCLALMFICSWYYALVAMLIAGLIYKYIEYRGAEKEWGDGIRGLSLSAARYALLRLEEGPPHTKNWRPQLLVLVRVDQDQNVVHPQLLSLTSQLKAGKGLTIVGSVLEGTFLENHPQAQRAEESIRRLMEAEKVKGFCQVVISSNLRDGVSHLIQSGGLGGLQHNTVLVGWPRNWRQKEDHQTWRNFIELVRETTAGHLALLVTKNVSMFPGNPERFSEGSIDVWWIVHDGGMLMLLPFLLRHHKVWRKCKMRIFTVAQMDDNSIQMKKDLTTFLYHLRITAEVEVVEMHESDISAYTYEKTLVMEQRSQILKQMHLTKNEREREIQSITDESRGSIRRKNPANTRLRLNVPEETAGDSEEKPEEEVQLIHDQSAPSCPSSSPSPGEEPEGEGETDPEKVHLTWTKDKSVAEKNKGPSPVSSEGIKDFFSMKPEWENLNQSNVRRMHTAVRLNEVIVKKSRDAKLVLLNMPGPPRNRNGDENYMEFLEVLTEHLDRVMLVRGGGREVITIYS
STAT1 inh – STAT1 signaling inhibition; NIH 3T3 STAT1-luciferase reporter, IFN-gamma, luminescence; 200,000 compounds, 0.35% hits; inhibition, % at 5.5 µM;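 active means inhibition above a set limit, the mean inhibition across all tested compounds plus 3 SD, cut at about 34% in these data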;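 further: 0% = IFN-gamma with DMSO and 100% = IFN-gamma with 300 µM nifuroxazide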
Starred values were filed as active, the others as inactive; i = inactive; ? = inconclusive; · = no result given.

SMILES	STAT3 activator	HSV replic up	STAT3 blocker	STAT1 activator	Cl transport mod	STAT1 inh
CC(=O)c1cnc(-c2ccccn2)s1	129	i	-35	106	1.1	-6
O=C1OC(Nc2ncccn2)c2ccccc21 (stereo unspecified)	97	i	4	102	·	-1
CC(=O)Nc1cc(-c2ccc(Cl)cc2)[nH]n1	101	i	2	144*	·	-50
COc1ccccc1C(=O)Nc1nnc(-c2ccco2)s1	101	i	4	138*	0.68	-41
COc1ccccc1NC(=O)Nc1nnc(-c2ccco2)s1	89	·	20	104	-0.17	-4
Nc1ccccc1SCc1cn2ccccc2n1	95	i	10	146*	1	-50
Cc1cn2c(N)c(C=C3C=C(Cl)C(=O)C(Cl)=C3)c(=O)nc2s1	99	?	11	105	i	-7
c1ccc2c(SCc3cn4ccccc4n3)nncc2c1	103	i	3	109	-0.47	-13
O=C(Nc1ccc(F)cc1F)c1csc(-c2cccs2)n1	124	i	-21	135*	-0.25	-40
CCOC(=O)CNC(=S)N(Cc1ccc(C)cc1)Cc1ccc(C)o1	107	i	-8	99	-0.47	1
CSc1c(-c2ccccn2)c(N)nn1C(=O)C1CCC1	·	i	·	·	1.6	·
N#Cc1c2ccc(O)cc2n2ccccc12	68	i	42	94	-4.2*	4
Cc1ccc(C2CC(c3cccs3)=NN2C(=O)CSc2nc3ccccc3o2)cc1 (stereo unspecified)	99	i	5	95	-0.55	6
CCOC(=O)CSc1nc2c(sc3ccc([N+](=O)[O-])cc32)c(=O)n1Cc1ccco1	103	i	-1	104	-0.71	-5
CCCCn1c(SC(C)C(N)=O)nc2cc(C(=O)OC)ccc2c1=O (stereo unspecified)	84	i	22	103	9.8*	-3
O=C1CCNc2cc3ccccc3cc21	137*	i	-40	100	·	-1
N#C/C(=C\Nc1ccc2cn[nH]c2c1)c1nc(-c2ccccc2)cs1	96	i	7	111	0.04	-14
C/C(N)=C(/C#N)C(=O)CSc1nc2scc(-c3ccccc3)c2c(=O)n1C	98	i	8	99	0.63	3
COc1ccc(-n2cc3c(-c4cccc(Br)c4)nnc(C)c3n2)cc1	91	i	9	121	-2.3	-23
COc1ccc(C)cc1NC(=O)COCC(=O)O	99	i	4	105	·	-5
Cn1c(-c2nnn(-c3ccc(F)cc3)n2)cc2ccccc21	·	i	·	149*	-0.01	-51
Cc1ccc(-c2c(C(=O)NNC(=S)NCC3CCCO3)csc2C)cc1 (stereo unspecified)	103	i	5	86	0.75	14
Cc1ccc(NC(=O)c2ccc([N+](=O)[O-])o2)cc1C	76	i	32	148*	·	-56
O=C(NCc1ccco1)c1ccc2ccccc2c1	90	i	15	134*	-0.04	-37
CCC(C)(C)c1ccc(Oc2ccc(N)cc2)cc1	35	i	81*	34	0.37	70*
SMILES	STAT3 activator	HSV replic up	STAT3 blocker	STAT1 activator	Cl transport mod	STAT1 inh
c1ccn2cc(-c3ccc4c(c3)OCCO4)nc2c1	26	i	90*	44	0.25	60*
CCOc1cc(/C=N/O)cc(Br)c1OCC	107	i	-5	93	-0.6	7
Cc1cc(-c2ccc(NC(=O)[C@@H]3CCCC[C@@H]3C(=O)O)c(C)c2)ccc1NC(=O)[C@@H]1CCCC[C@@H]1C(=O)O	98	i	7	96	-0.0017	1
CC(C)c1ccc(-c2nnn(CCC(=O)O)n2)cc1	39	i	78*	57	·	48*
O=c1cc(-c2ccccc2F)oc2ccccc12	101	i	2	135*	-2	-38
COc1ccc(N=Cc2oc3ccc4ccccc4c3c2O)cc1	134*	·	-29	128	0.078	-29
Cc1nc([N+](=O)[O-])c(Br)n1CC(=O)c1ccc(Cl)cc1	101	i	5	95	0.99	5
COc1ccc(C(=O)Nc2cc(OC)cc(OC)c2)cc1	81	i	24	132*	·	-34
Cc1nn(-c2cccc(C(F)(F)F)c2)c(Cl)c1/C=N/Nc1cccc(C(=O)O)c1	85	i	18	106	-2.6	-6
C/C(CC(=O)Nc1ccccc1F)=N\NC(=O)Cc1ccc(Cl)cc1	98	i	4	104	-0.025	-6
C=CCn1c(COc2ccc(Cl)cc2)nnc1SCC(=O)N1CC(=O)Nc2ccccc21	109	i	-7	107	-0.057	-7
COc1ccccc1OCc1nnc(SCC(=O)c2cc(Cl)ccc2OC)o1	96	i	14	97	-3	3
Cc1c(C=O)c(Cl)n(C)c(=O)c1C#N	107	i	-1	104	-0.038	-6
CCSc1nc2ccccc2c(=O)n1Cc1ccc(F)cc1	100	i	4	93	-0.022	6
O=C1NC(=O)/C(=C\c2ccc(Oc3cnccn3)cc2)S1	129	i	-35	140*	-0.6	-43
O=C(C1CC1)N1CCN(c2nc3ccccc3s2)CC1	90	i	12	131*	0.99	-34
O=[N+]([O-])c1ccccc1CN1CCN(Cc2c[nH]c3ccccc23)CC1	135*	i	-33	83	-0.071	17
O=C(NCCSc1ccccc1)c1ccccc1	102	i	0	142*	-0.68	-46
CCc1ccc(-c2csc(-c3c[nH]c4ccccc34)n2)cc1	112	i	-14	132*	-1.4	-36
CN(c1ccccc1)S(=O)(=O)c1cccc(C(=O)Nc2ccc3c(c2)CCC3)c1	94	i	6	89	0.13	12
O=C(Nc1nc(=O)c2ccccc2s1)c1ccc(F)cc1	119	i	-23	125	47*	-27
O=C(NCCC1=CCCCC1)NC1CCCCC1	100	i	0	144*	-0.15	-48
N/C(=N\OC(=O)/C=C/c1ccccc1Cl)c1ccccn1	43	i	69*	59	-0.011	43*
C=C(C)CNC(=S)Nc1nc2c(cc1C(=O)OCC)CCCC2	99	i	-1	97	43*	3
C=CCNc1nc(-c2ccc(OC)cc2OC)cs1	118	i	-17	150*	0.85	-56
CN(CC(=O)NCCc1ccccc1)S(=O)(=O)c1cccc2nsnc12	102	i	6	96	-0.7	4
O=C(CN1CCCC1)Nc1nnc(-c2cccs2)s1	100	i	4	110	4.2	-11
COC(=O)Cn1c(C)nc2c(sc3nc(C)cc(C)c32)c1=O	97	i	8	141*	0.83	-45
CC(=O)c1c(C)[nH]c(C(=O)CSc2nnc(-c3ccc(Cl)cc3)n2CC2CCCO2)c1C (stereo unspecified)	99	i	-1	92	0.024	8
